Test results from ChEMBL document CHEMBL1156160, “The introduction of P4 substituted 1-methylcyclohexyl groups into Boceprevir: a change in direction in the search for a second generation HCV NS3 protease inhibitor” (Bioorg Med Chem Lett, 2010).

Key:
[1] = Selectivity for HCV NS3 protease over human neutrophil elastase
Summary of the method: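 Ratio of inhibitory activity against human neutrophil elastase to that against HCV protease (HNE/HCV), taken as selectivity. HCV activity was from a continuous protease assay using NS4A-tethered single-chain NS3 serine protease, giving Ki* as the equilibrium constant for reversible covalent binding of the electrophilic ketone to the active-site serine. Compounds were tested as P1-epimer diastereomer mixtures.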

[2] = tested on: Hepatitis C virus; assay: Antiviral activity against HCV in human hepatoma cells assessed as inhibition of RNA replication by replicon assay; assay type: functional, Hepacivirus hominis
[3] = Inhibition of HCV NS4A tagged recombinant single chain NS3 protease after 15 mins; set-up: species or system Hepacivirus hominis

SMILES	Ratio [1]	EC90 [2] [nM]	Ki [3] [nM]
CC(C)(C)[C@H](NC(=O)NC1(Cc2ccc3ccccc3c2)CCCCC1)C(=O)N1C[C@H]2[C@@H]([C@H]1C(=O)NC(CC1CC1)C(=O)C(N)=O)C2(C)C (stereo partly drawn)			300
CC(C)(C)[C@H](NC(=O)NC1(Cc2cccnc2)CCCCC1)C(=O)N1C[C@H]2[C@@H]([C@H]1C(=O)NC(CC1CC1)C(=O)C(N)=O)C2(C)C (stereo partly drawn)	200	400	25
CC1(NC(=O)N[C@H](C(=O)N2C[C@H]3[C@@H]([C@H]2C(=O)NC(CC2CC2)C(=O)C(N)=O)C3(C)C)C(C)(C)C)CCC1 (stereo partly drawn)	110	200	24
CC(C)(C)[C@H](NC(=O)NC1(Cc2cccc3ccccc23)CCCCC1)C(=O)N1C[C@H]2[C@@H]([C@H]1C(=O)NC(CC1CC1)C(=O)C(N)=O)C2(C)C (stereo partly drawn)	470	400	44
CC1(NC(=O)N[C@H](C(=O)N2C[C@H]3[C@@H]([C@H]2C(=O)NC(CC2CC2)C(=O)C(N)=O)C3(C)C)C(C)(C)C)CCCCCC1 (stereo partly drawn)	155	250	15
CC(C)(C)[C@H](NC(=O)NC1(Cc2ccncc2)CCCCC1)C(=O)N1C[C@H]2[C@@H]([C@H]1C(=O)NC(CC1CC1)C(=O)C(N)=O)C2(C)C (stereo partly drawn)	250	300	39
CC(C)(C)[C@H](NC(=O)NC1(CO)CCCC1)C(=O)N1C[C@H]2[C@@H]([C@H]1C(=O)NC(CC1CC1)C(=O)C(N)=O)C2(C)C (stereo partly drawn)		> 1000	15
CC(C)(C)[C@H](NC(=O)NC1(Cc2ccccc2)CCCCC1)C(=O)N1C[C@H]2[C@@H]([C@H]1C(=O)NC(CC1CC1)C(=O)C(N)=O)C2(C)C (stereo partly drawn)	395	85	12
CC(C)(C)[C@H](NC(=O)NC1(Cc2ccccc2O)CCCCC1)C(=O)N1C[C@H]2[C@@H]([C@H]1C(=O)NC(CC1CC1)C(=O)C(N)=O)C2(C)C (stereo partly drawn)	440	150	19
CC(C)(C)[C@H](NC(=O)NC1(C(=O)c2ccccc2)CCCCC1)C(=O)N1C[C@H]2[C@@H]([C@H]1C(=O)NC(CC1CC1)C(=O)C(N)=O)C2(C)C (stereo partly drawn)	230	2000	100
CC(C)(C)[C@H](NC(=O)NC1(CN)CCCC1)C(=O)N1C[C@H]2[C@@H]([C@H]1C(=O)NC(CC1CC1)C(=O)C(N)=O)C2(C)C (stereo partly drawn)			140
CC(C)(C)[C@H](NC(=O)NC1(CS(=O)(=O)C(C)(C)C)CCCCC1)C(=O)N1C[C@H]2[C@@H]([C@H]1C(=O)NC(CC1CC1)C(=O)C(N)=O)C2(C)C (stereo partly drawn)		100	12
CC1(NC(=O)N[C@H](C(=O)N2C[C@H]3[C@@H]([C@H]2C(=O)NC(CC2CC2)C(=O)C(N)=O)C3(C)C)C(C)(C)C)CCCCC1 (stereo partly drawn)		250	16
CCCC(NC(=O)[C@@H]1[C@@H]2[C@H](CN1C(=O)[C@@H](NC(=O)NC(C)(C)C)C1CCCCC1)C2(C)C)C(=O)C(N)=O (stereo partly drawn)			100
C=CCNC(=O)C(=O)C(CCC)NC(=O)[C@@H]1[C@@H]2[C@H](CN1C(=O)[C@@H](NC(=O)NC(C)(C)C)C1CCCCC1)C2(C)C (stereo partly drawn)			280
CC(C)(C)[C@H](NC(=O)NC1(Cc2ccco2)CCCCC1)C(=O)N1C[C@H]2[C@@H]([C@H]1C(=O)NC(CC1CC1)C(=O)C(N)=O)C2(C)C (stereo partly drawn)		100	11

Results, then the compound that gave them:

Ratio [1]	EC90 [2] [nM]	Ki [3] [nM]	SMILES
1200	90	5	CCS(=O)(=O)CC1(NC(=O)N[C@H](C(=O)N2C[C@H]3[C@@H]([C@H]2C(=O)NC(CC2CCC2)C(=O)C(N)=O)C3(C)C)C(C)(C)C)CCCCC1 (stereo partly drawn)
	200	10	CC1(NC(=O)N[C@H](C(=O)N2C[C@H]3[C@@H]([C@H]2C(=O)NC(CC2CC2)C(=O)C(N)=O)C3(C)C)C(C)(C)C)CCCC1 (stereo partly drawn)
90	400	5	CC(C)(C)[C@H](NC(=O)NC1(CS(=O)(=O)Cc2ccccc2)CCCCC1)C(=O)N1C[C@H]2[C@@H]([C@H]1C(=O)NC(CC1CC1)C(=O)C(N)=O)C2(C)C (stereo partly drawn)
260	400	10	Cc1cc(S(=O)(=O)CC2(NC(=O)N[C@H](C(=O)N3C[C@H]4[C@@H]([C@H]3C(=O)NC(CC3CC3)C(=O)C(N)=O)C4(C)C)C(C)(C)C)CCCCC2)co1 (stereo partly drawn)
	70	9	CC(C)(C)[C@H](NC(=O)NC1(Cc2cccc(O)c2)CCCCC1)C(=O)N1C[C@H]2[C@@H]([C@H]1C(=O)NC(CC1CC1)C(=O)C(N)=O)C2(C)C (stereo partly drawn)
	180	7	CC(C)(C)[C@H](NC(=O)NC1(Cc2ccccn2)CCCCC1)C(=O)N1C[C@H]2[C@@H]([C@H]1C(=O)NC(CC1CC1)C(=O)C(N)=O)C2(C)C (stereo partly drawn)
4100	200	8	CC1(NC(=O)N[C@H](C(=O)N2C[C@H]3[C@@H]([C@H]2C(=O)NC(CC2CCC2)C(=O)C(N)=O)C3(C)C)C(C)(C)C)CCCCC1 (stereo partly drawn)
1570	300	10	CC(C)(C)[C@H](NC(=O)NC1(CS(=O)(=O)c2ccccn2)CCCCC1)C(=O)N1C[C@H]2[C@@H]([C@H]1C(=O)NC(CC1CCC1)C(=O)C(N)=O)C2(C)C (stereo partly drawn)
470	200	9	CC(C)(C)[C@H](NC(=O)NC1(Cc2cccs2)CCCCC1)C(=O)N1C[C@H]2[C@@H]([C@H]1C(=O)NC(CC1CC1)C(=O)C(N)=O)C2(C)C (stereo partly drawn)
620	200	11	CC(C)(C)[C@H](NC(=O)NC1(Cc2nccs2)CCCCC1)C(=O)N1C[C@H]2[C@@H]([C@H]1C(=O)NC(CC1CC1)C(=O)C(N)=O)C2(C)C (stereo partly drawn)
1170	400	11	CC(C)(C)[C@H](NC(=O)NC1(C(O)c2ccccc2)CCCCC1)C(=O)N1C[C@H]2[C@@H]([C@H]1C(=O)NC(CC1CC1)C(=O)C(N)=O)C2(C)C (stereo partly drawn)
1100	200	9	CC(C)(C)[C@H](NC(=O)NC1(CS(=O)(=O)c2ccccc2)CCCCC1)C(=O)N1C[C@H]2[C@@H]([C@H]1C(=O)NC(CC1CCC1)C(=O)C(N)=O)C2(C)C (stereo partly drawn)
	100	3	CC(C)(C)[C@H](NC(=O)NC1(CS(=O)(=O)c2ccccc2)CCCCC1)C(=O)N1C[C@H]2[C@@H]([C@H]1C(=O)NC(CC1CC1)C(=O)C(N)=O)C2(C)C (stereo partly drawn)
200	500	4	CC(C)(C)[C@H](NC(=O)NC1(CS(=O)(=O)Cc2ccco2)CCCCC1)C(=O)N1C[C@H]2[C@@H]([C@H]1C(=O)NC(CC1CC1)C(=O)C(N)=O)C2(C)C (stereo partly drawn)
	100	10	CC(C)(C)[C@H](NC(=O)NC1(Cc2ccsc2)CCCCC1)C(=O)N1C[C@H]2[C@@H]([C@H]1C(=O)NC(CC1CC1)C(=O)C(N)=O)C2(C)C (stereo partly drawn)
	80	3	CC(C)(C)[C@H](NC(=O)NC1(CS(=O)(=O)C(C)(C)C)CCCCC1)C(=O)N1C[C@H]2[C@@H]([C@H]1C(=O)NC(CC1CCC1)C(=O)C(N)=O)C2(C)C (stereo partly drawn)
